Measurements: ChEMBL document CHEMBL1137218, “Long hydrocarbon chain ether diols and ether diacids that favorably alter lipid disorders in vivo” (J Med Chem, 2004)

Assays:
Type in all cases: functional
[1] = test system: Rattus norvegicus; test: Percent change from pre-treatment in Triglycerides level at 30 mg/kg after 1 week.
Summary of the method: (§1)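 Female obese Zucker fatty rats Crl:(Zuc)-faBR, 10–12 weeks old (400–500 g), n=3–4, fed chow. Dosed by oral gavage once daily in 20% EtOH/80% PEG-200 for up to 14 days. Serum taken after a 6 h fast before dosing, at day 7 (orbital plexus) and at day 14 (cardiac puncture). TG by enzymatic kit on analyzer. HDL-C and non-HDL-C from Superose 6 gel-filtration profile area × total cholesterol. Results given as % change from pretreatment.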

[2] = test system: Rattus norvegicus; test: Percent change from pre-treatment in Triglycerides level at 30 mg/kg after 2 weeks.; summary of the method: as §1
[3] = organism: Rattus norvegicus; test: In Vitro inhibitory concentration against lipid synthesis in primary rat hepatocyte culture. na=Not active; inhibition of [14C]acetate incorporation into total lipids is less than 50% at 300 uM.
Summary of the method: (§2)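 Primary hepatocytes isolated from male Sprague-Dawley rats (Seglen method) and plated on collagen in DMEM with 20% FBS, 100 nM insulin, 25 mM glucose. Medium made serum-free after 4 h, cultured overnight to monolayers. Then 4 h incubation with 0.25 μCi [14C]-acetate/well (1 Ci/mol) and 0–300 μM compound. Lipids extracted into scintillant and counted. IC50 derived from lipid synthesis rates by nonlinear sigmoidal fit.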

[4] = test system: Rattus norvegicus; test: Percent change from pre-treatment in Non HDL-Cholesterol level at 30 mg/kg after 1 week.; summary of the method: as §1
[5] = test system: Rattus norvegicus; test: Percent change from pre-treatment in HDL-Cholesterol level at 30 mg/kg after 1 week.; summary of the method: as §1
[6] = test system: Rattus norvegicus; test: Percent change from pre-treatment in HDL-Cholesterol level at 30 mg/kg after 2 weeks.; summary of the method: as §1
[7] = test system: Rattus norvegicus; test: Percent change from pre-treatment in Non HDL-Cholesterol level at 30 mg/kg after 2 weeks.; summary of the method: as §1
[8] = test system: Rattus norvegicus; test: Percent change from pre-treatment in Triglycerides level at 80 mg/kg after 1 week; summary of the method: as §1
[9] = test system: Rattus norvegicus; test: Percent change from pre-treatment in Triglycerides level at 80 mg/kg after 2 weeks; summary of the method: as §1
[10] = test system: Rattus norvegicus; test: Percent change from pre-treatment in Non HDL-Cholesterol level at 80 mg/kg after 2 weeks; summary of the method: as §1
[11] = test system: Rattus norvegicus; test: Percent change from pre-treatment in Non HDL-Cholesterol level at 80 mg/kg after 1 week; summary of the method: as §1
[12] = test system: Rattus norvegicus; test: Percent change from pre-treatment in HDL-Cholesterol level at 80 mg/kg after 1 week; summary of the method: as §1
[13] = test system: Rattus norvegicus; test: Percent change from pre-treatment in HDL-Cholesterol level at 80 mg/kg after 2 weeks; summary of the method: as §1
[14] = test system: Rattus norvegicus; test: Percent change from pre-treatment triglycerides level at 100 mg/Kg after 2 weeks; summary of the method: as §1
[15] = test system: Rattus norvegicus; test: Percent change from pre-treatment triglycerides level at 100 mg/Kg after 1 week; summary of the method: as §1
[16] = test system: Rattus norvegicus; test: Percent change from pre-treatment Non HDL-Cholesterol level at 100 mg/Kg after 1 week; summary of the method: as §1
[17] = test system: Rattus norvegicus; test: Percent change from pre-treatment HDL-Cholesterol level at 100 mg/Kg after 1 week; summary of the method: as §1
[18] = test system: Rattus norvegicus; test: Percent change from pre-treatment Non HDL-Cholesterol level at 100 mg/Kg after 2 weeks; summary of the method: as §1
[19] = organism: Rattus norvegicus; test: In vitro inhibitory concentration against lipid synthesis in primary rat hepatocyte culture; summary of the method: as §2
[20] = test system: Rattus norvegicus; test: Percent change from pre-treatment HDL-Cholesterol level at 100 mg/Kg after 2 weeks; summary of the method: as §1
[21] = test system: Rattus norvegicus; test: Percent change from pre-treatment in Non HDL-Cholesterol level at 97 mg/kg after 1 week.; summary of the method: as §1
[22] = test system: Rattus norvegicus; test: Percent change from pre-treatment in Triglycerides level at 97 mg/kg after 2 weeks.; summary of the method: as §1
[23] = test system: Rattus norvegicus; test: Percent change from pre-treatment in HDL-Cholesterol level at 97 mg/kg after 2 weeks.; summary of the method: as §1
[24] = test system: Rattus norvegicus; test: Percent change from pre-treatment in Non HDL-Cholesterol level at 97 mg/kg after 2 weeks.; summary of the method: as §1
[25] = test system: Rattus norvegicus; test: Percent change from pre-treatment in Triglycerides level at 97 mg/kg after 1 week.; summary of the method: as §1

Compound | Change [14] [%] | Change [15] [%] | Change [16] [%] | Change [17] [%] | Change [18] [%] | IC50 [19] [µM] | Change [20] [%] | further results
CC(CO)(CCCCOCCCC(C)(CO)c1ccccc1)c1ccccc1 (centres undefined) | – | – | – | – | – | – | – | Change [1]: -1%; Change [2]: 21%; IC50 [3]: Not Active; Change [4]: 16%; Change [5]: -2%; Change [6]: -20%; Change [7]: 45%
CC(C)(CCOCCCOCCC(C)(C)C(=O)O)C(=O)O | – | – | – | – | – | – | – | Change [8]: 5%; Change [9]: 46%; Change [10]: 15%; Change [11]: -10%; Change [12]: -18%; Change [13]: -5%
CC(C)(CO)CCCC1CCCC(CCCC(C)(C)CO)O1 (centres undefined) | -46 | -74 | -70 | 75 | -31 | 39 | – | –
CC(C)(CO)CCCOCCOCCCC(C)(C)CO | 6 | -9 | 33 | 3 | 45 | – | 10 | IC50 [3]: Not Active
CC(C)(CO)CCCC1CCC(CCCC(C)(C)CO)O1 (centres undefined) | – | – | – | – | – | 9 | – | Change [21]: 11%; Change [22]: -13%; Change [23]: 140%; Change [24]: 31%; Change [25]: -49%
CC(C)(CO)CCCCCCCCCCCC(C)(C)CO | -35 | -70 | -20 | -5 | 48 | 4 | -1 | –
CC(C)(CCCCOCCCCC(C)(C)CCC(=O)O)CCC(=O)O | -73 | -80 | -50 | 13 | -30 | 22 | 39 | –
CC(C)(CO)CCCCOCCCC(C)(C)CO | – | – | – | – | – | 17 | – | Change [1]: 21%; Change [2]: 32%; Change [4]: 44%; Change [5]: 24%; Change [6]: 40%; Change [7]: 74%
CC(C)(CCCCCCCCCCCC(C)(C)C(=O)O)C(=O)O | -87 | -89 | -66 | -14 | -60 | 7 | -6 | –
CC(C)(Cc1cccc(Oc2cccc(CC(C)(C)C(=O)O)c2)c1)C(=O)O | -27 | -46 | -59 | 20 | -21 | 53 | 16 | –
CC(C)(CCCOCCOCCCC(C)(C)C(=O)O)C(=O)O | -13 | -24 | -38 | -6 | -13 | 72 | -4 | –
CC(C)(CO)CCCOCCCC(C)(C)CO | – | – | – | – | – | – | – | Change [1]: 21%; Change [2]: 77%; IC50 [3]: Not Active; Change [4]: 7%; Change [5]: -13%; Change [6]: -8%; Change [7]: 58%
CC(C)(CO)CCCCOCCCCC(C)(CO)c1ccccc1 (centres undefined) | -45 | -61 | -55 | 26 | -13 | 5 | 52 | –
CC(C)(CO)CCCCOCCCCC(C)(C)COC1CCCCO1 (centres undefined) | -63 | -69 | -28 | 130 | -14 | 11 | 152 | –
CC(C)(CO)CCCCCCCCCC(C)(C)CO | -82 | -83 | -67 | 189 | -75 | 4 | 137 | –
CC(C)(CO)Cc1cccc(Oc2cccc(CC(C)(C)CO)c2)c1 | -54 | -32 | -50 | 17 | -50 | 98 | 25 | –
CC(C)(CO)CCCCCOCCCCC(C)(C)CO | – | – | – | – | – | 11 | – | Change [1]: -66%; Change [2]: -77%; Change [4]: -26%; Change [5]: 71%; Change [7]: 17%
CC(C)(CCCCOCCCCC(C)(C)COC1CCCCO1)COC1CCCCO1 (centres undefined) | 22 | -1 | 46 | 43 | 92 | 20 | 79 | –
CC(CO)(CCCOCCCC(C)(CO)c1ccccc1)c1ccccc1 (centres undefined) | -18 | -27 | -32 | 7 | -26 | 130 | 5 | –
